From ChEMBL document CHEMBL1789904, “Imaging of Plasmodium liver stages to drive next-generation antimalarial drug discovery” (Science, 2011) come the findings set out here.

In the assay the test system is Plasmodium yoelii. The assay is described as follows: NOVARTIS: Antimalarial liver stage activity measured as reduction in Plasmodium yoelii schizont area in HepG2-A16-CD81 cells by immuno-fluorescence, and median schizont size at 10uM compound concentration. Type of assay: functional, organism-based. The conditions noted are these: for pIC50: Plasmodium yoelii, HepG2-A16-CD81. A digest of the protocol: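 Host and parasite nuclei stained with Hoechst 33342, parasites with αPyHSP70 antibody; 25 images per well by high-content imaging; median parasite (schizont) area measured by automated image analysis, ~50 schizonts per experiment, two or more independent experiments.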

pIC50: −log10 of the molar value.

As usually defined, the pIC50 is −log10 of the IC50, conventionally taken in molar units. A high value points to a small IC50.

For the compound `CCOC(=O)c1cnc2ccc(C(C)C)cc2c1O`, the Schizont size stood at 31.42 um and the pIC50 is 6.45.
As to `CCN(CC)CCCNc1nc2cc(OC)c(OC)cc2c2nc(-c3ccccc3)nn12`, the Schizont size is 52.61 um and the negative-log IC50 (pIC50) is 6.49.
The corresponding values for `O=C(Nc1ccc(C(F)(F)F)cc1)c1ccc(NCCCN2CCCCCC2)c([N+](=O)[O-])c1` are 74.21 um and 6.35.
The matching figures for `COc1cccc(C(=O)NC(c2ccccc2OC)c2cc(Cl)c3cccnc3c2O)c1` (stereo not given): 20.25 um and 6.26.
Compound `Cc1ccc2[nH]c(C)c(Br)c(=O)c2c1` had a Schizont size of 29.96 um and a pIC50 of 6.60.
The corresponding values for `CCOC(=O)C1=C(C)NC2=C(C(=O)C(C(=O)OCC)C(c3cccc(OC)c3)C2)C1c1cc(OC)c(OC)c(OC)c1` (stereo not given) are 109.59 um and 6.63.
As for `COc1ccc2nc(C)cc(Nc3ccc(Cl)c(Cl)c3)c2c1`, the Schizont size is 39.25 um and the pIC50 is 6.36.
Take `CCCN(CCC)[P+](CCC)(c1ccc([P+](CCC)(N(CCC)CCC)N(CCC)CCC)cc1)N(CCC)CCC`: the Schizont size is 28.29 um and the pIC50 was 6.55.
Take `Cc1nc2ccc(Br)cc2c(O)c1CC(C)C`: the Schizont size amounted to 30.79 um and the pIC50 was 6.61.
For `O=C(Cc1ccccc1)NC(c1ccc(Cl)cc1)c1ccc2cccnc2c1O` (stereo not given), the Schizont size is on record as 17.33 um and the pIC50 is 6.72.
The compound `Cc1ccc(C2Sc3ccccc3NC3=C2C(=O)c2ccccc23)cc1` (stereo not given) gave a Schizont size of 27.03 um and a pIC50 of 6.56.
The corresponding values for `COc1cc(C(=O)N2N=C(c3c(-c4ccccc4)c4cc(Br)ccc4[nH]c3=O)CC2c2cccc([N+](=O)[O-])c2)cc(OC)c1OC` (stereo not given) are 29.43 um and 6.36.
The corresponding values for `Oc1c(C(Nc2ccccn2)c2cccc(Cl)c2Cl)ccc2cccnc12` (stereo not given) are 23.8 um and 6.40.
For the compound `CCOc1ccc(Nc2cc(=O)oc3ccccc23)cc1`, the Schizont size worked out at 43.94 um and the pIC50 is 6.30.
The matching figures for `CCOC(=O)c1cnc2ccc(OC)cc2c1NCc1cccs1`: 31.63 um and 6.72.
The matching figures for `CC(=O)N(C)C1=C(N2CCOCC2)C(=O)c2ccccc2C1=O`: 38.72 um and 6.64.
The compound `Cc1cccc(NC(=S)NC2CC3CCCC(C2)N3CCc2ccccc2)c1` (stereo not given) had a Schizont size of 67.74 um and a pIC50 of 6.56.
The matching figures for `CCC(C)Nc1nc(NC(C)CC)nc(N2CCCCCC2)n1` (stereo not given): 20.35 um and 6.52.
The corresponding values for `COc1cccc(NC(=O)c2ccc(NCCCN3CC(C)CC(C)C3)c([N+](=O)[O-])c2)c1` (stereo not given) are 87.57 um and 6.36.
The corresponding values for `Cc1oc2c(c1C(=O)NCC1CCCO1)C(=O)c1ccccc1C2=O` (stereo not given) are 21.4 um and 6.72.
Turning to `Cc1ccc(Nc2nc3c(N)nnc(N)c3nc2Nc2ccc(C)cc2)cc1`, the Schizont size worked out at 50.31 um and the pIC50 was 6.31.
The corresponding values for `CCNC(=O)C1CCN(c2cccc3c2C(=O)N(C2CCCCCCC2)C3=O)CC1` are 30.48 um and 6.57.
The compound `Nc1ccc(-c2nc3cc(Oc4ccc(Oc5ccc6[nH]c(-c7ccc(N)cc7)nc6c5)cc4)ccc3[nH]2)cc1` had a Schizont size of 116.48 um and a pIC50 of 6.50.
`CCCCC(=O)NC(c1cccc([N+](=O)[O-])c1)c1ccc2cccnc2c1O` (stereo not given) gave a Schizont size of 23.69 um and a pIC50 of 6.35.
As to `Cc1[nH]c2ccccc2c(=O)c1Br`, the Schizont size is recorded as 29.43 um and the pIC50 is 6.67.
The compound `Cc1ccc(Nc2nc(NCc3ccccc3)c3ccccc3n2)cc1` had a Schizont size of 31.73 um and a pIC50 of 6.56.
Take `CCCC(=O)N1CCN(c2nc(Cc3ccccc3)c3c(c2C#N)CC(C)(C)OC3)CC1`: the Schizont size worked out at 22.44 um and the pIC50 was 6.46.
`CC[n+]1c(C=C2C=C(C)OC(C)=C2)sc2ccccc21.[Cl-]` gave a Schizont size of 25.36 um and a negative logarithm of the IC50 (pIC50) of 6.61.
The matching figures for `CCCCCCCC[n+]1c(C)n(C)c2cc(Cl)c(Cl)cc21.[I-]`: 40.39 um and 6.38.
Consider `CCN(CC)c1ccc(NC(=O)c2cccs2)cc1`, for which the Schizont size is reported as 54.07 um and the pIC50 was 6.40.
The matching figures for `CCCc1nc2ccc(NC(=O)c3ccco3)cc2c(=O)n1Cc1ccc(-c2ccccc2)cc1`: 25.78 um and 6.51.
Compound `CCOC(=O)C1=C(C)NC2=C(C(=O)C(C(=O)OCC)C(c3ccc(OC)cc3)C2)C1c1ccc(OC)c(OC)c1` (stereo not given) had a Schizont size of 86.53 um and a pIC50 of 6.62.
The corresponding values for `O=c1c2ccccc2[nH]c2ccc(F)cc12` are 29.64 um and 6.65.
The matching figures for `Cc1ccccc1N=Nc1ccc(NC(=O)c2ccco2)c(C)c1`: 51.87 um and 6.52.
The matching figures for `CCCN[P+](CC(C)C)(NCCC)NCCC`: 27.24 um and 6.55.
On to `COc1ccc2nc(C)cc(Nc3ccc(Oc4ccc(Cl)c5ccccc45)c(Cl)c3)c2c1`, for which the Schizont size is recorded as 22.65 um and the negative-log IC50 (pIC50) is 6.57.
For `CCOC(=O)C1=C(C)NC2=C(C(=O)C(C(=O)OCC)C(c3ccccc3OC)C2)C1c1ccc([N+](=O)[O-])cc1` (stereo not given), the Schizont size is given as 76.3 um and the pIC50 was 6.47.
On to `COc1ccc(C(NC(=O)c2cccnc2)c2cc(Cl)c3cccnc3c2O)cc1` (stereo not given), for which the Schizont size is 21.08 um and the pIC50 was 6.27.
The corresponding values for `O=C(Nc1c2ccccc2nc2ccccc12)c1cc(Cl)ccc1O` are 43.52 um and 6.74.
The corresponding values for `CCN(CC)CCCN(Cc1cc2ccc(C)cc2[nH]c1=O)C(=S)Nc1cccc(Cl)c1` are 58.76 um and 6.35.
The matching figures for `COc1ccc(Nc2nc(NCc3ccccc3)c3ccccc3n2)cc1`: 29.96 um and 6.52.
`CCC(Sc1nnc(-c2ccc(C)cc2)c(-c2ccc(C)cc2)n1)C(=O)NCCOC` (stereo not given) had a Schizont size of 42.59 um and a pIC50 of 6.52.
Consider `O=[N+]([O-])c1cccc(C(Nc2nccs2)c2ccc3cccnc3c2O)c1` (stereo not given), for which the Schizont size was found to be 43.42 um and the pIC50 is 6.45.
The matching figures for `Cl.Clc1cccc(Nc2nc(NCc3ccco3)c3ccccc3n2)c1`: 36.64 um and 6.42.
The matching figures for `CCOC(=O)C1=C(C)NC2=C(C(=O)C(C(=O)OCC)C(c3ccccc3OC)C2)C1c1cc(OC)c(OC)c(OC)c1` (stereo not given): 103.54 um and 6.29.
Consider `CCOc1ccc(Nc2nc(NCc3ccccc3)c3ccccc3n2)cc1.Cl`, for which the Schizont size worked out at 23.69 um and the pIC50 was 6.32.
The matching figures for `CCCc1c(C)nc2ccccc2c1O`: 34.55 um and 6.55.
In turn, `C=CCc1c(C)nc2ccc(Br)cc2c1O` had a Schizont size of 32.46 um and a pIC50 of 6.74.
The corresponding values for `O=C(Nc1ccc(Oc2cccc(Oc3ccc(NC(=O)c4ccc(Br)o4)cc3)c2)cc1)c1ccc(Br)o1` are 18.79 um and 6.36.
The corresponding values for `CCOC(=O)c1cnc2ccc(OC)cc2c1Cl` are 31 um and 6.39.
The corresponding values for `OC1=C2C(=Nc3ccccc3SC2c2ccc(Br)cc2)c2ccccc21` (stereo not given) are 34.03 um and 6.49.
Take `CCCC(=O)NC(c1ccc(Cl)cc1)c1ccc2cccnc2c1O` (stereo not given): the Schizont size is 14.09 um and the pIC50 is 6.72.
The matching figures for `Cc1cc(C(=O)Nc2cnn(Cc3ccc(Cl)cc3Cl)c2)no1`: 57.82 um and 6.47.
The matching figures for `O=c1c2c([nH]c3ccccc13)CCCC2`: 39.45 um and 6.30.
The matching figures for `CCOC(=O)CN(N=O)C1=C(N2CC2)C(=O)c2ccccc2C1=O`: 35.8 um and 6.32.
In turn, `Oc1cccc2ccc[n+](CC(O)Cn3c4ccccc4c4ccccc43)c12.[Cl-]` (stereo not given) showed a Schizont size of 49.37 um and a pIC50 of 6.51.
The corresponding values for `N#Cc1ccc(NC(=O)NC2CC3CCCC(C2)N3CCc2ccccc2)cc1` (stereo not given) are 62 um and 6.30.
In turn, `CCCCCCCc1cc(O)c2c3c(c(=O)oc2c1)CCC(C)C3` (stereo not given) had a Schizont size of 31.52 um and a pIC50 of 6.61.
With `O=C1c2ccccc2C2=Nc3ccccc3SC(c3ccccc3F)C12` (stereo not given), the Schizont size is listed as 28.6 um and the negative-log IC50 (pIC50) was 6.62.
The corresponding values for `CCN1CCN(c2c(C(=O)c3ccccc3)cnc3cc(OC)c(OC)cc23)CC1` are 89.76 um and 6.44.
The matching figures for `CCCCNC(=O)C(CC)Sc1nnc(-c2ccc(C)cc2)c(-c2ccc(C)cc2)n1` (stereo not given): 31 um and 6.54.
`CN(C)c1ccc(-c2n(C)c3ccccc3[n+]2C)cc1.[Cl-]` gave a Schizont size of 46.86 um and a pIC50 of 6.76.
The matching figures for `CC[n+]1c(C=C2C=CN(C)C=C2)ccc2cc(C)ccc21.[I-]`: 25.57 um and 6.77.
Regarding `CCCCc1c(CCC)c(=N)c2ccccc2n1C.I`, the Schizont size is given as 58.14 um and the pIC50 is 6.61.
In turn, `CCCCN(CCCC)S(=O)(=O)c1ccc(NC(=O)c2ccco2)cc1` gave a Schizont size of 35.28 um and a pIC50 of 6.42.
